Laboratory results published in ChEMBL document CHEMBL1130018, “Synthesis and anticonvulsant activities of 3,3-dialkyl- and 3-alkyl-3-benzyl-2-piperidinones (delta-valerolactams) and hexahydro-2H-azepin-2-ones (epsilon-caprolactams)” (J Med Chem, 1997).

What was measured:
[1] = Neurotoxicity was evaluated by a rotarod test; assay type: toxicity; details: mouse
How it was run: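 Mice were given at least four i.p. doses of compound in 30% polyethylene glycol at 0.01 mL/g, with six per dose, then tested on the rotorod. TD50 is the dose at which 50% failed, with 95% fiducial limits. Where these could not be calculated, the highest all-nontoxic dose and the lowest all-toxic dose are given instead.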

[2] = Protective Index (PI) determined as the ratio of toxic dose (TD50) and effective dose (ED50 (MES)); assay type: ADME; details: mouse; read-out: PI
How it was run: (§1)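 The protective index was calculated as rotorod TD50 divided by the ED50 against PTZ- or MES-induced seizures. All values come from i.p. dosing in 30% polyethylene glycol in mice, six per dose.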

[3] = Protective Index (PI) determined as the ratio of toxic dose (TD50) and effective dose (ED50 (PTZ)); assay type: ADME; details: mouse; read-out: PI; how it was run: as §1
[4] = system: Mus musculus; assay: Anticonvulsant activity expressed as dose at which 50% of the mice were protected from clonic seizures induced by pentylenetetrazole (85 mg/Kg); assay type: functional
How it was run: (§2)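 Mice were given at least four doses, with six animals per dose. Compound was dissolved in 30% polyethylene glycol and injected i.p. at 0.01 mL/g body weight. Challenge was pentylenetetrazole 85 mg/kg (clonic seizures) or maximal electroshock (tonic hindlimb extension). ED50 is the dose protecting 50%, with 95% fiducial limits.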

[5] = biological target: GABA-A receptor; anion channel; assay: Ability to displace radioligand [35S]TBPS from Gamma-aminobutyric acid A receptor binding site in rat brain membranes; assay type: cell membranes
How it was run: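 Values are mean and range from duplicate experiments, each run in triplicate. For some lactams the values are mean ± SEM of three experiments run in triplicate. Read-out is IC50 (mM) for displacement of [35S]TBPS.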

[6] = organism: Mus musculus; assay: Anticonvulsant activity expressed as dose at which 50% of the mice were protected from tonic hindlimb seizures induced by maximal electroshock (MES); assay type: functional; how it was run: as §2
[7] = organism: Rattus norvegicus; assay: Antagonism of compound (200 uM) induced potentiation of 3 uM GABA-mediated chloride currents in cultured rat hippocampal neurons; assay type: functional
How it was run: (§3)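 Whole-cell peak current evoked by 3 μM GABA, with test compound alone or with 3 mM α-isopropyl-α-methyl-γ-butyrolactone, in cultured rat hippocampal neurons. Each peak was normalized to the peak from 3 μM GABA alone on the same cell, with 100% meaning no change. Values are mean ± SEM over 5–14 cells. Alone vs plus antagonist was compared by Student's t test.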

[8] = biological target: GABA-A receptor; anion channel (Rattus norvegicus) (UniProt O09028+P15431+P18506+P18508+P19969+P20236+P23574+P23576+P28471+P28473+P30191+P62813+P63079+P63138+Q91ZM7+Q9ES14); assay: Induced potentiation of 3 uM GABA-mediated chloride currents at 1 mM in the presence of 3 mM alpha-IMGBL (picrotoxin antagonist); assay type: functional; how it was run: as §3
[9] = organism: Rattus norvegicus; assay: Antagonism of compound (600 uM) induced potentiation of 3 uM GABA-mediated chloride currents in cultured rat hippocampal neurons; assay type: functional
How it was run: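 Cultured rat hippocampal neurons. Test compound was applied with 3 μM GABA, with and without α-isopropyl-α-methyl-γ-butyrolactone (3 mM). Peak current was normalized to the peak from 3 μM GABA alone on the same cell, where 100% means no change. Mean ± SEM over N cells; Student's t test compared compound alone with compound plus antagonist.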

[10] = organism: Rattus norvegicus; assay: Antagonism of compound (300 uM) induced potentiation of 3 uM GABA-mediated chloride currents in cultured rat hippocampal neurons; assay type: functional; how it was run: as §3
[11] = organism: Rattus norvegicus; assay: Antagonism of compound (1 mM) induced potentiation of 3 uM GABA-mediated chloride currents in cultured rat hippocampal neurons; assay type: functional; how it was run: as §3
[12] = system: Mus musculus; assay: Anticonvulsant activity expressed as dose at which 50% of the mice were protected from clonic seizures induced by pentylenetetrazole (85 mg/Kg); cytotoxicity observed at 300 mg/kg; assay type: functional

Compound: CCC1CCCNC1=O (configuration not stated)
- TD50 [1]: > 325 mg/kg
- selectivity ratio [2]: > 0.59
- selectivity ratio [3]: > 1.09
- ED50 [4]: 297 mg/kg
- IC50 [5]: 8.78 mM
- ED50 [6]: 550 mg/kg

Compound: CC1(Cc2ccccc2)CCCNC1=O (configuration not stated)
- TD50 [1]: 125 mg/kg
- selectivity ratio [2]: 2.5
- selectivity ratio [3]: 2.23
- IC50 [5]: 0.73 mM
- ED50 [6]: 50 mg/kg

Compound: O=C1NCCC1Cc1ccccc1 (configuration not stated)
- selectivity ratio [2]: 3.51
- selectivity ratio [3]: 2.03

Compound: CCC1(CC)CCCCNC1=O
- TD50 [1]: 131 mg/kg
- selectivity ratio [2]: 0.74
- selectivity ratio [3]: 0.58
- ED50 [4]: 226 mg/kg
- IC50 [5]: 0.38 mM
- ED50 [6]: 178 mg/kg
- Response [7]: 117%
- Response [8]: 105%

Compound: CCC1(Cc2ccccc2)CCCCNC1=O (configuration not stated)
- TD50 [1]: > 100 mg/kg
- ED50 [4]: > 100 mg/kg
- IC50 [5]: 0.09 mM
- ED50 [6]: > 100 mg/kg
- Response [8]: 107%
- Response [9]: 128%

Compound: O=C1CCCCN1
- TD50 [1]: > 600 mg/kg
- IC50 [5]: 197 mM
- ED50 [6]: > 600 mg/kg

Compound: CC1CCCNC1=O (configuration not stated)
- TD50 [1]: > 600 mg/kg
- IC50 [5]: 27.7 mM

Compound: CCC1(Cc2ccccc2)CCCNC1=O (configuration not stated)
- TD50 [1]: 103 mg/kg
- selectivity ratio [2]: 1.47
- selectivity ratio [3]: 1.69
- IC50 [5]: 0.27 mM
- ED50 [6]: 70 mg/kg
- Response [10]: 138%
- Response [8]: 93%

Compound: CCC1(C)CC(=O)NC1=O (configuration not stated) [ETHOSUXIMIDE]
- TD50 [1]: 378 mg/kg
- selectivity ratio [2]: < 0.67
- selectivity ratio [3]: 2.35
- ED50 [6]: > 562 mg/kg

Compound: O=C1NCCCC1Cc1ccccc1 (configuration not stated)
- TD50 [1]: 289 mg/kg
- selectivity ratio [2]: 7.05
- selectivity ratio [3]: 3.52
- ED50 [4]: 82 mg/kg
- IC50 [5]: 1.44 mM
- ED50 [6]: 41 mg/kg

Compound: CCC1(CC)CCCNC1=O
- TD50 [1]: 165 mg/kg
- Response [11]: 142%
- selectivity ratio [2]: 3.06
- selectivity ratio [3]: 4.46
- ED50 [4]: 37 mg/kg
- IC50 [5]: 1.31 mM
- ED50 [6]: 54 mg/kg
- Response [8]: 102%

Compound: O=C1CCCCCN1 [CAPROLACTAM]
- TD50 [1]: < 300 mg/kg
- ED50 [12]: > 300 mg/kg
- selectivity ratio [2]: < 1
- selectivity ratio [3]: < 1
- IC50 [5]: 17.4 mM
- ED50 [6]: > 300 mg/kg

Compound: CCC1CCCCNC1=O (configuration not stated)
- TD50 [1]: 145 mg/kg
- selectivity ratio [2]: 0.58
- selectivity ratio [3]: 0.69
- ED50 [4]: 210 mg/kg
- IC50 [5]: 3.2 mM
- ED50 [6]: 249 mg/kg

Compound: CCC1(C)CCCNC1=O (configuration not stated)
- TD50 [1]: 378 mg/kg
- selectivity ratio [2]: 1.9
- selectivity ratio [3]: 2.25
- ED50 [4]: 168 mg/kg
- IC50 [5]: 4.41 mM
- ED50 [6]: 199 mg/kg

Compound: CCC1(CC)CCNC1=O
- selectivity ratio [2]: 1.49
- selectivity ratio [3]: 5.65

Compound: CCCC(CCC)C(=O)O [VALPROIC ACID]
- ED50 [6]: 206 mg/kg

Compound: CCC1(c2ccccc2)C(=O)NC(=O)NC1=O [PHENOBARBITAL]
- TD50 [1]: 88 mg/kg
- selectivity ratio [2]: 5.18
- selectivity ratio [3]: 4
- ED50 [6]: 17 mg/kg
